Screening data deposited in PubChem BioAssay by Broad Institute.
F508del corr: CFTR F508del correction in bronchial cells; CFBE cells, YFP halide quenching; stimulated with forskolin plus potentiator P3; % fluorescence drop versus neutral controls; activity (quench increase), % at 7.58 µM; 350,000 compounds, 0.36% hits; AID 720511;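 active means mean added fluorescence quench of at least 8% versus neutral control, with both replicates also reaching 8%; inconclusive means only one of the mean or replicate conditions met; inactive means mean below 8% and not both replicates reaching 8%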;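 further: cells transiently co-express mutant CFTR-F508del with the halide-sensitive YFP; corrector assay measuring rescue of mutant channel to the surface after 24 h compound exposure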
E-selectin induc: E-selectin induction on HUVECs; P16581; AID 686992; activation, % at 7.58 µM; HUVEC E-selectin immunofluorescence imaging; normalized: neutral wells 0, TNF-alpha wells 100; 260,000 compounds, 0.37% hits;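 active means mean E-selectin-positive cell signal at least 10% of the positive control, reached in at least 60% of replicates, without over 20% cell loss; inconclusive means no rule given, readout overlaps actives, possibly toxicity-flagged; inactive means the rest, including those meeting only one limit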
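System: HUVEC, human umbilical vein endothelial cells; quantity: 3,000 cells/well; buffer or medium: EGM-2 medium, gelatin-coated wells; dosing: single-point compound dose; detection: immunofluorescence imaging; evaluation: % PE-positive cells; benchmarks: TNF-alpha, DMSO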
S100A4 MyoIIA: blocks human S100A4 binding to myosin IIA peptide; P26447; S100A4/TAMRA-MyoIIA peptide fluorescence polarization; inhibition, % at 10.7 µM; 360,000 compounds, 0.14% hits;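 active means mean inhibition of at least 70% across replicates, with every replicate also reaching that level; inconclusive means mean inhibition reaches 70% but some replicates fall short; inactive means mean inhibition below 70%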
Target sequence (P26447 whole entry, looked up): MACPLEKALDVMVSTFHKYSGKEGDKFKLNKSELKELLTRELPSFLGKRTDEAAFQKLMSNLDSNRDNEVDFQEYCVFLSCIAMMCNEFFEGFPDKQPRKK
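Material: S100A4 monomer (human). Medium: Calcium-containing HEPES buffer, pH 7.2. Probe or stimulus: labelled myosin peptide probe, 5 nM. Compound dosing: one concentration per compound. Timing: polarization read 5 min after assay mix addition, stable 5–60 min. Benchmarks: DMSO as neutral control, TFP as positive control.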
FGF22 binding: shifts melting point of recombinant human FGF22; Q9HCT0; recombinant FGF22 thermal shift, SYPRO orange fluorescence; percent of sucrose octasulfate shift, DMSO zero; activity (Tm shift, normalised), % at 9.99 µM; 340,000 compounds, 1.5% hits; AID 651658;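 active means mean Tm shift, scaled 0 neutral to 100 positive control, at about 1.3% or above, every replicate too, limit read from the data; inconclusive means no clear call, values can overlap the other calls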
Target sequence (Q9HCT0 whole entry, looked up): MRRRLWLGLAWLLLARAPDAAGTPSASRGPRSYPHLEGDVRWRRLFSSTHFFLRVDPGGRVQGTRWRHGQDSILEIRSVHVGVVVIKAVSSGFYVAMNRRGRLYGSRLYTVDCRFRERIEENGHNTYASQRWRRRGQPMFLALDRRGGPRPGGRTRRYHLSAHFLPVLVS
HIV Env fusion: HIV envelope-mediated fusion inhibition. inhibition, % at 12.3 µM. 360,000 compounds, 1.1% hits. AID 651610. HeLa-JRFL Env/CEM21 cell fusion, luciferase;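 active means mean replicate inhibition score of at least 50 and every replicate individually at or above 50; inconclusive means only one of the two criteria met; inactive means mean below 50 and not all replicates reaching 50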;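 further: 0% = plate neutral controls and 100% = maraviroc near 300 nM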
Starred values were filed as active, the others as inactive; ? = inconclusive; . = no result shown; [ ] = remark or other dose. In the library only some 2.7% were active in any assay of this set; here they are far more common.

SMILES	F508del corr	E-selectin induc	S100A4 MyoIIA	FGF22 binding	HIV Env fusion
COc1ccc2[nH]c3c(N4CCC(O)(c5cccc(C(F)(F)F)c5)CC4)ncnc3c2c1	.	.	.	.	100*
O=C(OCC1OC(n2ccc(=O)[nH]c2=O)C2OC12)c1ccccc1 (configuration not stated)	-3	1	-2	43*	.
COc1cc(C(=O)N/C(=C\c2cn(S(=O)(=O)N(C)C)c3ccccc23)C(=O)NCCCO)cc(OC)c1OC	0	-3	-1	44*	2
C[C@H](CO)N1C[C@H](C)[C@H](CN(C)C(=O)Nc2ccccc2)Oc2ccc(NS(=O)(=O)c3cn(C)cn3)cc2C1=O	-1	0	7	0	10[16.7 µM]
O=S(=O)(Nc1cccc(S(=O)(=O)N2CCCC2)c1)c1cccs1	4	116*	-3	43*	11
COC(=O)C1=C(C)N(C)C(=NCc2ccc(OC)cc2)NC1c1ccc(C(F)(F)F)cc1 (configuration not stated)	2	1	-3	0	55*
CC(=O)Oc1ccccc1Cn1c(C)c(C(=O)NCc2cccc(Cl)c2)sc1=O	-1	.	2	0	59*
C[C@@H]1CN([C@H](C)CO)C(=O)c2cc(C3=CCCC3)cnc2O[C@@H]1CN(C)C(=O)c1ccccn1	-5	-1	.	.	7[16.7 µM]
O=C(Nc1cccc(Cl)c1)N1C[C@@H]2[C@H](c3ccccc31)[C@H](CO)N2C(=O)c1cccnc1	2	0	.	.	.
C[C@@H]1CCCCO[C@H](CN(C)Cc2ccncc2)[C@@H](C)CN([C@@H](C)CO)C(=O)c2cc(NC(=O)c3ccccc3)ccc2O1	1	0	6	0	-44[16.7 µM]
COc1ccc(-c2nc(CCl)cs2)cc1OC	1	.	1	0	-13
COc1ccc(NC(=O)c2cc(C3CC3)on2)c(OC)c1	8.2*	3	-3	0	-73
C[C@H](CO)N1C[C@H](C)[C@@H](CN(C)C(=O)[C@H](Cc2ccccc2)N(C)C)OCc2ccccc2-c2c(n(C)c3ccccc23)C1=O	0	0	-12	0	60*[16.7 µM]
C=C1SC(Nc2c(C)cc(C)cc2C)=NC12CCCCC2	11*	0	-23	0	7
CC=Cc1ccc2n(c1=O)C[C@@H]1[C@@H](CO)[C@H](C(=O)NCc3ccc(F)cc3)N(C)[C@H]21 (mixture of isomers)	1	-1	4	0	.
O=S(=O)(NCCOc1ccccc1Cl)c1ccc2oc3ccccc3c2c1	.	.	.	.	-129
CCCCCc1nnc(NC(=O)Cc2ccc([N+](=O)[O-])cc2)s1	?	6	2	43*	5
COC(=O)c1cc(S(=O)(=O)NCC2CCN(CCc3cccs3)CC2)c[nH]1	-2	226*	-20	0	-6
CCCCc1c(O)nc2ccccn2c1=O	-1	0	3	0	8
CCOc1ccc(CN(C)C(=O)CCc2ccc(S(=O)(=O)N3CCCCCC3)cc2)cc1	-1	0	-1	0	65*
CC(C)c1ccc(/C=N/NC(=O)c2cccc(S(=O)(=O)N3CCOCC3)c2)cc1	2	0	2	44*	-2
C[C@@H]1CCCCO[C@@H](CN(C)C(=O)NC2CCCCC2)[C@@H](C)CN([C@@H](C)CO)C(=O)c2cc(NS(=O)(=O)c3cn(C)cn3)ccc2O1	-1	1	3	0	.
CC(=NNS(=O)(=O)c1cccc([N+](=O)[O-])c1)c1ccc(-n2ccnc2)cc1	0	0	-4	0	.
